Blank lines part the entries; values can stand above or below the molecule they belong to.
Legend:
rat mGlu1 = rat mGlu1 (Rattus norvegicus, UniProt P23385); assay: rat mGlu1 calcium mobilization assay; format: cell-based; settings: for mGlu1 pIC50 (± SEM): Calcium mobilization assay, rat mGlu1, NAM; for mGlu1 NAM activity (in words): top concentration tested 30 μM
rat mGlu5 = rat mGlu5 (Rattus norvegicus, UniProt P31424); assay: rat mGlu5 calcium mobilization assay; format: cell-based
[1] = Mouse IP PK time course study; format: in vivo, male CD-1 mice; settings: mice; IP 30 mg/kg
In short: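 Tissue distribution was run in parallel under the same conditions, with brain and plasma taken at 30 min to give Kp and Kp,uu. Unbound brain concentration was estimated from these exposures combined with fraction unbound from equilibrium dialysis.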

Rat IV PK = format: in vivo, male Sprague-Dawley rats; settings: male, Sprague-Dawley, plasma, 0.2 mg/kg
In short: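 Male Sprague-Dawley rats were dosed IV with 2 animals per time point. The plasma concentration–time profile gave half-life, plasma clearance and steady-state volume of distribution.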

369 kinases = assay: kinase panel of 369 kinases; format: biochemical; settings: 10 μM
[2] = test system: 68 clinically relevant targets; assay: radioligand binding assay panel of 68 clinically relevant targets; settings: 10 μM; significant = greater than or equal to 50% inhibition of binding
In short: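 Test compound was screened at a single 10 μM concentration for displacement of radioligand binding at each panel target. Inhibition of binding of at least 50% was counted as a significant response.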

[3] = test system: remaining six members of the mGlu family; assay: mGlu selectivity fold-shift experiments on orthosteric agonist CRC; format: cell-based
[4] = Rat IP PK time course study; format: in vivo, male Sprague-Dawley rats; settings: rats; IP 10 mg/kg
In short: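 Male Sprague-Dawley rats received a single 10 mg/kg IP dose, with 2 animals per time point. Plasma was followed over time for Tmax, Cmax and AUC. Brain and plasma were taken at 15 min to give Kp and Kp,uu. Unbound brain concentration was estimated from these exposures combined with fraction unbound from equilibrium dialysis.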

rat mGlu1, sequence (P23385 19-1199): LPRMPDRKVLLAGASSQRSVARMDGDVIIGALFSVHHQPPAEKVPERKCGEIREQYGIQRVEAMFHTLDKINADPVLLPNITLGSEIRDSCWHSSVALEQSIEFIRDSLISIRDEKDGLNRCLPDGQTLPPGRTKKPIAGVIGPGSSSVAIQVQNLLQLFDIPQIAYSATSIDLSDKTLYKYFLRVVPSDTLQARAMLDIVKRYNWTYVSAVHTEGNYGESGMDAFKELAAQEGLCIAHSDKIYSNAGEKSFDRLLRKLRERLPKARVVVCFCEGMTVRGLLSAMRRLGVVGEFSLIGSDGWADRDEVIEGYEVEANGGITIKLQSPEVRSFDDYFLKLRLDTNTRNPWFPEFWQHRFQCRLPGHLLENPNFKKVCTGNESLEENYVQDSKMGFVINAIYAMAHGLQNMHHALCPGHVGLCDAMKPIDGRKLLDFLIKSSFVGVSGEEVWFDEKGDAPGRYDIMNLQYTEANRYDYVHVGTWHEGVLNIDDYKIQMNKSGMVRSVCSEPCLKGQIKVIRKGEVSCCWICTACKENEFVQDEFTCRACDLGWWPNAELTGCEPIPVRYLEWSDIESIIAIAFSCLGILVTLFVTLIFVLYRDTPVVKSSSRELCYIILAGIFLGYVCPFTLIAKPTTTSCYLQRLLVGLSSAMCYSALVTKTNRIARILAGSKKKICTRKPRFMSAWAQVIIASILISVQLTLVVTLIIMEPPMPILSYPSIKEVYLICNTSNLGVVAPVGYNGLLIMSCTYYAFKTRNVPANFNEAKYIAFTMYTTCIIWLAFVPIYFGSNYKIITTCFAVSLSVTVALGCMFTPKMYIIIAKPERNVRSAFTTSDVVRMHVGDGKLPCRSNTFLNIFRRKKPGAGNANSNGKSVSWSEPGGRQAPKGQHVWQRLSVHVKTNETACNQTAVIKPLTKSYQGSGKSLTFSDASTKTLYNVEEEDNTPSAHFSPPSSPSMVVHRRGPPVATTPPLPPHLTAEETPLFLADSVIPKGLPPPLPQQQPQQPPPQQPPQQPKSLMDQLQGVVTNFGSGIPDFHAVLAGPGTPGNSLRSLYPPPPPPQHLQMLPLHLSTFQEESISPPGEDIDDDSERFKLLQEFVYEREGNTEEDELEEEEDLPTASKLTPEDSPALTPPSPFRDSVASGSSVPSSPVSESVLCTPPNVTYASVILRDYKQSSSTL
rat mGlu5, sequence (P31424 21-1203): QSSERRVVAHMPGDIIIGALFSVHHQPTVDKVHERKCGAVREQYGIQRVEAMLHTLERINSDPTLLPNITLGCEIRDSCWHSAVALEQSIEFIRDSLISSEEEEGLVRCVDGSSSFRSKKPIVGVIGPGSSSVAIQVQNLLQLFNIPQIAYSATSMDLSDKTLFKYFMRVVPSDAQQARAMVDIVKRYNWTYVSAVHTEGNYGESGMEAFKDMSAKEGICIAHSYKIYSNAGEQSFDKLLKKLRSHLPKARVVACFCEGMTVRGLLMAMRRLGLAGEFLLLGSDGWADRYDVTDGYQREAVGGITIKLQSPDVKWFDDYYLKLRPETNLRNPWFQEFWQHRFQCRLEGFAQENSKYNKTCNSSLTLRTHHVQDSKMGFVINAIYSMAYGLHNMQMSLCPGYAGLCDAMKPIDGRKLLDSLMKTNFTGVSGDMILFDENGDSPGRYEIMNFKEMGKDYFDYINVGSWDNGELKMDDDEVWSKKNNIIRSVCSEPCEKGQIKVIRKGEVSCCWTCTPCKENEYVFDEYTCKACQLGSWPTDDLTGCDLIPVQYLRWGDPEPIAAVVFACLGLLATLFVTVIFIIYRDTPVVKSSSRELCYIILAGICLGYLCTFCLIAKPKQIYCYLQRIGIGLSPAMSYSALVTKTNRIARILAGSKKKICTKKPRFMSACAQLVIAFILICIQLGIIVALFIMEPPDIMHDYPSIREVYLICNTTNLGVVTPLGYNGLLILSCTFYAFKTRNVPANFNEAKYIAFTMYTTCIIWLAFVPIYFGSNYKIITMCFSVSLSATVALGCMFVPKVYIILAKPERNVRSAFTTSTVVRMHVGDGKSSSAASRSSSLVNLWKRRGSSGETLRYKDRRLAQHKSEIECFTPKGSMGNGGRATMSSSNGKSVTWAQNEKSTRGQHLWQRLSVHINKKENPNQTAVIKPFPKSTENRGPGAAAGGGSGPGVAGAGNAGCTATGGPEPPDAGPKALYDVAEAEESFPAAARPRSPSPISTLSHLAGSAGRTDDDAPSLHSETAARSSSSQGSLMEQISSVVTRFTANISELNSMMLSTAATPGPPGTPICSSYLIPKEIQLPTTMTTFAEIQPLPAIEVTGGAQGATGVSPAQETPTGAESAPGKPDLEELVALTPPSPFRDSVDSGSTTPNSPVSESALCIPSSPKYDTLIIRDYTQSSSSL

SMILES: CCC(C)(C)Nc1ncnc2c1nn1ccccc21 [Compound 19]
mGlu1 NAM activity (in words) (rat mGlu1): only a weak mGlu1 NAM, inhibiting the glutamate response only at the top concentration tested

SMILES: C[C@H]1CC[C@H](Nc2nc(N)nc3c2nn2ccccc32)CC1 [Compound 41]
mGlu1 NAM activity (in words) (rat mGlu1): weak mGlu1 NAM activity

SMILES: CNc1nc(N[C@H]2CC[C@H](C)CC2)c2nn3ccccc3c2n1 [Compound 42]
mGlu1 pIC50 (± SEM) (rat mGlu1): < 4.5

SMILES: CN(C)c1nc(N[C@H]2CC[C@H](C)CC2)c2nn3ccccc3c2n1 [Compound 43]
mGlu1 pIC50 (± SEM) (rat mGlu1): < 4.5

SMILES: CC(C)Nc1nc(N[C@H]2CC[C@H](C)CC2)c2nn3ccccc3c2n1 [Compound 44]
mGlu1 pIC50 (± SEM) (rat mGlu1): < 4.5

Now from value to molecule, other results behind:

mGlu1 pIC50 (± SEM) (rat mGlu1): < 4.5
SMILES: C[C@H](Nc1ncnc2c1nn1ccccc21)C1CC1 [Compound 12]

mGlu5 NAM potency relative to mGlu1 NAM activity (rat mGlu5; rat mGlu5 vs rat mGlu1): approximately ten-fold less
SMILES: CC(C)(C)CCNc1ncnc2c1nn1ccccc21 [Compound 18]

estimated unbound brain concentration [1]: approximately 100 nM
Vd (Rat IV PK): 3.1 L/kg
number of kinases of 369 inhibited more than 50% (369 kinases): eight
number of the 68 targets with no significant responses [2]: 62
mGlu5 pIC50 (± SEM) (rat mGlu5; Calcium mobilization assay, rat mGlu5, NAM): 6.89 ± 0.29
estimated unbound brain concentration [4]: approximately 100 nM
SMILES: CC1(C)CCC(Nc2ncnc3c2nn2ccccc32)CC1 [Compound 29, N-(4,4-dimethylcyclohexyl)pyrido[1′,2′:1,5]pyrazolo[4,3-d]pyrimidin-4-amine]
effect on the orthosteric agonist concentration-response curve (fold-shift) ([3]; 10 μM, remaining six mGlus): no significant effects were observed
selectivity for the group I mGlu receptors ([3]; versus remaining six mGlus): > 75 fold
